# According to ChEMBL document CHEMBL3244146, “Pyranenamines: a new series of antiallergic compounds” (1979):
# Experiments:
# Assay type in all cases: functional
# [1] = test system: Rattus norvegicus; assay: Antiallergic activity in rat assessed as inhibition of egg albumin-induced passive cutaneous anaphylaxis at 10 mg/kg, iv treated for 30 secs followed by egg albumin-challenge measured after 30 mins relative to control; conditions: 0.5 h
# [2] = test system: Rattus norvegicus; assay: Antiallergic activity in iv dosed rat assessed as inhibition of egg albumin-induced passive cutaneous anaphylaxis treated for 30 secs followed by egg albumin-challenge measured after 30 mins; conditions: 0.5 h, read-out: ID50 (the source's name)
# [3] = test system: Rattus norvegicus; assay: Antiallergic activity in rat assessed as inhibition of egg albumin-induced passive cutaneous anaphylaxis at 0.5 mg/kg, iv treated for 30 secs followed by egg albumin-challenge measured after 30 mins relative to control; conditions: 0.5 h
# [4] = test system: Rattus norvegicus; assay: Antiallergic activity in rat assessed as inhibition of egg albumin-induced passive cutaneous anaphylaxis at 25 mg/kg, po treated for 15 mins followed by egg albumin-challenge measured after 30 mins relative to control
# How it was run: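 Oral PCA in rats: intradermal antiserum at four back sites (dose giving ~12×12 mm wheal), compound po 48 h later, 15 min before iv challenge with 0.5 mL saline containing 5 mg Evans blue plus 5 mg egg albumin; skin bluing read 30 min after challenge on two axes per wheal; six rats per dose versus ≥6 vehicle controls; percent inhibition from mean wheal size, one-sided t test.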
SMILES,ED50 [2],inhibition in vivo at 0.5 mg/kg [3],inhibition in vivo at 25 mg/kg [4],also measured
CC(=O)C1=C(O)/C(=C(\C)Nc2ccc(Cl)cc2)C(=O)OC1=O,,,,inhibition in vivo at 10 mg/kg [1]: 84%
CCOC(=O)Nc1cccc(N/C(C)=C2\C(=O)OC(=O)C(C(C)=O)=C2O)c1,0.4 mg/kg,,,
CC(=O)c1c(O)oc(=O)c(C(C)=O)c1O,14 mg/kg,,,
CC(=O)C1=C(O)/C(=C(\C)Nc2ccc(OC(=O)C(C)(C)C)cc2)C(=O)OC1=O,,3%,,
CCCC(=O)Nc1cc(NC(=O)CCC)cc(N/C(C)=C2\C(=O)OC(=O)C(C(C)=O)=C2O)c1,0.05 mg/kg,,7%,
CCCCCCC(=O)c1c(O)oc(=O)c(C(=O)CCCCCC)c1O,,,,inhibition in vivo at 10 mg/kg [1]: 27%
CC(=O)C1=C(O)/C(=C(\C)Nc2ccc(NS(N)(=O)=O)cc2)C(=O)OC1=O,0.3 mg/kg,,10%,
CCC(=O)Nc1cccc(N/C(C)=C2\C(=O)OC(=O)C(C(C)=O)=C2O)c1,0.2 mg/kg,,70%,
CNc1cc(N/C(C)=C2\C(=O)OC(=O)C(C(C)=O)=C2O)ccc1O,,-6%,,
CC(=O)C1=C(O)/C(=C(\C)Nc2ccc(NC=O)cc2)C(=O)OC1=O,,49%,-6%,
CNC(=O)c1cc(N/C(C)=C2\C(=O)OC(=O)C(C(C)=O)=C2O)ccc1O,,38%,,
CC(=O)C1=C(O)/C(=C(\C)Nc2ccc(F)cc2)C(=O)OC1=O,,,,inhibition in vivo at 10 mg/kg [1]: 54%
CC(=O)C1=C(O)/C(=C(\C)Nc2cccc(OCC(=O)O)c2)C(=O)OC1=O,,6%,,
CC(=O)C1=C(O)/C(=C(\C)Nc2cccc(NS(=O)(=O)c3ccccc3)c2)C(=O)OC1=O,1.3 mg/kg,,7%,
CC(=O)C1=C(O)/C(=C(\C)Nc2ccc(NS(=O)(=O)c3ccccc3)cc2)C(=O)OC1=O,,4%,,
CC(=O)C1=C(O)/C(=C(\C)Nc2cccc(NC(N)=O)c2)C(=O)OC1=O,,45%,6%,
CC(=O)CCC(=O)Nc1cccc(N/C(C)=C2\C(=O)OC(=O)C(C(C)=O)=C2O)c1,0.4 mg/kg,,,
CC(=O)C1=C(O)/C(=C(\C)Nc2ccc(NC(N)=O)cc2)C(=O)OC1=O,,38%,-17%,
CC(=O)C1=C(O)/C(=C(\C)Nc2ccc3oc(C)nc3c2)C(=O)OC1=O,,13%,,
CC(=O)NCc1cccc(N/C(C)=C2\C(=O)OC(=O)C(C(C)=O)=C2O)c1,,4%,,
CC(=O)C1=C(O)/C(=C(\C)Nc2cccc(NC(=N)N)c2)C(=O)OC1=O.O=[N+]([O-])O,0.9 mg/kg,,-7%,
CC(=O)C1=C(O)/C(=C(\C)Nc2ccc(OC(N)=O)cc2)C(=O)OC1=O,,19%,,
CC(=O)C1=C(O)/C(=C(\C)Nc2ccccc2O)C(=O)OC1=O,2.8 mg/kg,,-12%,

SMILES,ED50 [2],inhibition in vivo at 0.5 mg/kg [3],inhibition in vivo at 25 mg/kg [4],also measured
CC(=O)C1=C(O)/C(=C(\C)Nc2cccc(C(N)=O)c2)C(=O)OC1=O,,-16%,,
CC(=O)C1=C(O)/C(=C(\C)Nc2cccc(NS(C)(=O)=O)c2)C(=O)OC1=O,,28%,,
CCCCC(=O)Oc1ccc(N/C(C)=C2\C(=O)OC(=O)C(C(C)=O)=C2O)cc1,,34%,36%,
CC(=O)NCc1cc(N/C(C)=C2\C(=O)OC(=O)C(C(C)=O)=C2O)ccc1O,,1%,,
CC(=O)C1=C(O)/C(=C(\C)Nc2cccc(NS(N)(=O)=O)c2)C(=O)OC1=O,,45%,13%,
CCOC(=O)Nc1cc(NC(=O)OCC)cc(N/C(C)=C2\C(=O)OC(=O)C(C(C)=O)=C2O)c1,0.25 mg/kg,,-18%,
CC(=O)C1=C(O)/C(=C(\C)Nc2ccc(OC(=O)NC3C=CC=CC=C3)cc2)C(=O)OC1=O,,22%,,
CC(=O)Nc1ccc(O)c(N/C(C)=C2\C(=O)OC(=O)C(C(C)=O)=C2O)c1,,40%,4%,
CNC(=O)c1cccc(N/C(C)=C2\C(=O)OC(=O)C(C(C)=O)=C2O)c1,,24%,,
CC(=O)C1=C(O)/C(=C(\C)Nc2cccc(NC(=O)C(O)CO)c2)C(=O)OC1=O (stereo not given),0.05 mg/kg,,55%,
CC(=O)C1=C(O)/C(=C(\C)Nc2ccc(Br)cc2)C(=O)OC1=O,,0%,,
CC(=O)C1=C(O)/C(=C(\C)Nc2cccc(C(=O)N(C)C)c2)C(=O)OC1=O,,10%,,
CC(=O)C1=C(O)/C(=C(\C)Nc2cccc(NC=O)c2)C(=O)OC1=O,,22%,,
CC(=O)C1=C(O)/C(=C(\C)Nc2cc(NS(=O)(=O)c3ccccc3)cc(NS(=O)(=O)c3ccccc3)c2)C(=O)OC1=O,,-9%,,
CC(=O)Nc1ccccc1N/C(C)=C1\C(=O)OC(=O)C(C(C)=O)=C1O,,-12%,,
CC(=O)C1=C(O)/C(=C(\C)Nc2c(O)cccc2O)C(=O)OC1=O,,-22%,,
CCC(=O)Oc1ccc(N/C(C)=C2\C(=O)OC(=O)C(C(C)=O)=C2O)cc1,,16%,,
CCNC(=O)c1cccc(N/C(C)=C2\C(=O)OC(=O)C(C(C)=O)=C2O)c1,,-4%,,
CC(=O)C1=C(O)/C(=C(\C)Nc2cccc(C(=O)NC3C(=O)NC(=O)NC3=O)c2)C(=O)OC1=O,,39%,,
CC(=O)C1=C(O)/C(=C(\C)Nc2cccc(N3C(=O)CCC3=O)c2)C(=O)OC1=O,,22%,,
CCCCCCC(=O)Oc1ccc(N/C(C)=C2\C(=O)OC(=O)C(C(C)=O)=C2O)cc1,,21%,,
CC(=O)C1=C(O)/C(=C(\C)Nc2cc(O)c(O)c(O)c2)C(=O)OC1=O,0.4 mg/kg,,-3%,
CC(=O)C1=C(O)/C(=C(\C)Nc2ccc(S(N)(=O)=O)cc2)C(=O)OC1=O,,12%,,

SMILES,ED50 [2],inhibition in vivo at 0.5 mg/kg [3],inhibition in vivo at 25 mg/kg [4],also measured
CC(=O)C1=C(O)/C(=C(\C)Nc2cccc(S(N)(=O)=O)c2)C(=O)OC1=O,,45%,,
CC(=O)C1=C(O)/C(=C(\C)Nc2cc(C(F)(F)F)cc(C(F)(F)F)c2)C(=O)OC1=O,,14%,,
CC(=O)C1=C(O)/C(=C(\C)Nc2ccccc2NC=O)C(=O)OC1=O,,52%,31%,
CC(=O)C1=C(O)/C(=C(\C)Nc2ccc(NS(C)(=O)=O)cc2)C(=O)OC1=O,,20%,,
CC(=O)C1=C(O)/C(=C(\C)Nc2cccc(NC(=N)NS(=O)(=O)c3ccc(C)cc3)c2)C(=O)OC1=O,,2%,,
CCCC(=O)Nc1cccc(N/C(C)=C2\C(=O)OC(=O)C(C(C)=O)=C2O)c1,,58%,,
CC(=O)C1=C(O)/C(=C(\C)Nc2ccc(S)cc2)C(=O)OC1=O,1.9 mg/kg,,,
CC(=O)C1=C(O)/C(=C(\C)Nc2cccc(NC(=O)C(C)C)c2)C(=O)OC1=O,,72%,46%,
CC(=O)Oc1ccc(N/C(C)=C2\C(=O)OC(=O)C(C(C)=O)=C2O)cc1,,41%,,
CC(=O)C1=C(O)/C(=C(\C)Nc2cccc(NC(=O)C(=O)C(=O)O)c2)C(=O)OC1=O,0.03 mg/kg,,21%,
CCC(=O)Nc1ccc(N/C(C)=C2\C(=O)OC(=O)C(C(C)=O)=C2O)cc1,1.6 mg/kg,,,
CCCCCC(=O)c1c(O)oc(=O)c(C(=O)CCCCC)c1O,6 mg/kg,,,
CC(=O)C1=C(O)/C(=C(\C)Nc2ccc(OCC(=O)O)cc2)C(=O)OC1=O,0.5 mg/kg,,2%,
CC(=O)C1=C(O)/C(=C(\C)Nc2cccc(O)c2)C(=O)OC1=O,1.6 mg/kg,,0%,
CC(=O)C1=C(O)/C(=C(\C)Nc2ccc(N)cc2)C(=O)OC1=O,,58%,23%,
CC(=O)C1=C(O)/C(=C(\C)Nc2ccccc2N)C(=O)OC1=O,27.5 mg/kg,,,
CC(=O)C1=C(O)/C(=C(\C)N2CCOCC2)C(=O)OC1=O,,2%,,
CC(=O)C1=C(O)/C(=C(\C)Nc2ccc(O)c(NS(C)(=O)=O)c2)C(=O)OC1=O,,38%,,
CCCCCC(=O)Oc1ccc(N/C(C)=C2\C(=O)OC(=O)C(C(C)=O)=C2O)cc1,12.1 mg/kg,,,
COc1ccc(N/C(C)=C2\C(=O)OC(=O)C(C(C)=O)=C2O)cc1NC(C)=O,,27%,,
CC(=O)C1=C(O)/C(=C(\C)Nc2cccc(N)c2)C(=O)OC1=O,0.3 mg/kg,,,
CNc1cccc(N/C(C)=C2\C(=O)OC(=O)C(C(C)=O)=C2O)c1,,-8%,,
CCCC(=O)Oc1ccc(N/C(C)=C2\C(=O)OC(=O)C(C(C)=O)=C2O)cc1,1.5 mg/kg,,,
